Active and inactive are the calls of the source. The rule behind the calls is not given here.
Columns and labels:
Plasmodium falciparum [1] = assay: Antimalarial activity against chloroquine-sensitive Plasmodium falciparum 3D7 infected in […] after 72 hrs by SYBR Green I-based fluorescence method; format: functional, organism-based; settings: for IC50: 3D7, 72 h
Plasmodium chabaudi [2] = assay: Antimalarial activity against Plasmodium chabaudi ASS infected in NIH mouse assessed as inhibition of parasitemia at 110 mg/kg, po qd for 4 days; format: functional; settings: 96 h
How it was run: (§1)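 Mice infected with P. chabaudi were given oral doses once daily for four days, starting four hours after infection. Parasitemia was read on Day 4 postinoculation and expressed as percent inhibition of parasitemia.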

Plasmodium falciparum [3] = assay: Antimalarial activity against chloroquine and pyrimethamine-resistant Plasmodium falciparum Dd2 infected in […] after 48 hrs by SYBR Green I-based fluorescence method; format: functional
[4] = Plasma concentration in Plasmodium chabaudi ASS infected NIH mouse at 110 mg/kg, po qd measured 30 mins after post last dose on day 3; format: ADME, organism-based; design: dose 110 mg/kg, route oral
HepG2 = assay: Cytotoxicity against human HepG2 cells after 72 hrs; format: cell-based; settings: hepg2, 72 h
Cytochrome P450 2D6 = Cytochrome P450 2D6 (Homo sapiens, UniProt P10635); assay: Inhibition of human recombinant CYP2D6 after 30 mins; format: ADME; settings: recombinant enzyme, 0.5 h
Cytochrome P450 2C19 = Cytochrome P450 2C19 (Homo sapiens, UniProt P33261); assay: Inhibition of human recombinant CYP2C19 after 30 mins; format: ADME; settings: recombinant enzyme, 0.5 h
Cytochrome P450 1A2 = target: T1, Cytochrome P450 1A2 (Homo sapiens, UniProt P05177); assay: Inhibition of human recombinant CYP1A2 after 30 mins; format: ADME; settings: recombinant enzyme, 0.5 h
T1 sequence (P05177 whole entry): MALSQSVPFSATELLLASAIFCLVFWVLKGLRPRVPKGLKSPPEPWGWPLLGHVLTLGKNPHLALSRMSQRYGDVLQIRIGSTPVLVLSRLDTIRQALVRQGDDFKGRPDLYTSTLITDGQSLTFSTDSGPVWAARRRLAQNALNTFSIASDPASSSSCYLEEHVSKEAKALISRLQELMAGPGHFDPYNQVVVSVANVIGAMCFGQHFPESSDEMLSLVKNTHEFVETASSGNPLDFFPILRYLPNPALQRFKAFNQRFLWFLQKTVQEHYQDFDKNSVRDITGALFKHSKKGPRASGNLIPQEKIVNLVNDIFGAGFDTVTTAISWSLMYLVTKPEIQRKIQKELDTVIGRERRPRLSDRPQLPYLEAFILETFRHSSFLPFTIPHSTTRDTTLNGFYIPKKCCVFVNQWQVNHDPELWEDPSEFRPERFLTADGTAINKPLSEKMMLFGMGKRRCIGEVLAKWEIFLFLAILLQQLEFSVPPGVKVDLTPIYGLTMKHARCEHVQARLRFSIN

[5] = Plasma concentration in Plasmodium chabaudi ASS infected NIH mouse at 110 mg/kg, po qd measured 24 hrs after post last dose on day 3; format: ADME, organism-based; design: dose 110 mg/kg, route oral
How it was run: (§2)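 P. chabaudi-infected mice were dosed orally once daily for four days, starting four hours post-infection. Plasma compound levels were measured at 1, 6 and 24 h after the last dose on Day 3.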

Plasmodium falciparum [6] = assay: Antimalarial activity against chloroquine-sensitive Plasmodium falciparum 3D7 infected in […] after 48 hrs by SYBR Green I-based fluorescence method; format: functional, organism-based
Cytochrome P450 3A4 = Cytochrome P450 3A4 (Homo sapiens, UniProt P08684); assay: Inhibition of human recombinant CYP3A4 after 30 mins; format: ADME; settings: recombinant enzyme, 0.5 h
Cytochrome P450 2C9 = Cytochrome P450 2C9 (Homo sapiens, UniProt P11712); assay: Inhibition of human recombinant CYP2C9 after 30 mins; format: ADME; settings: recombinant enzyme, 0.5 h
[7] = Plasma concentration in Plasmodium chabaudi ASS infected NIH mouse at 100 mg/kg, po qd measured 1 hr after post last dose on day 3; format: ADME, organism-based; design: dose 100 mg/kg, route oral; how it was run: as §2
Plasmodium chabaudi [8] = assay: Antimalarial activity against Plasmodium chabaudi ASS infected in NIH mouse assessed as inhibition of parasitemia at 100 mg/kg, po qd for 4 days; format: functional; settings: 96 h; how it was run: as §1
[9] = Plasma concentration in Plasmodium chabaudi ASS infected NIH mouse at 100 mg/kg, po qd measured 6 hrs after post last dose on day 3; format: ADME, organism-based; design: dose 100 mg/kg, route oral; how it was run: as §2
[10] = Plasma concentration in Plasmodium chabaudi ASS infected NIH mouse at 100 mg/kg, po qd measured 24 hrs after post last dose on day 3; format: ADME, organism-based; design: dose 100 mg/kg, route oral; how it was run: as §2
Plasmepsin V = Plasmepsin V (Plasmodium falciparum (isolate 3D7), UniProt Q8I6Z5); assay: (§3) Inhibition of Plasmodium falciparum […] plasmepsin-5 using DABCYL-GNKRTLAQKQG-EDANS as substrate measured every 15 mins of 75 mins by fluorescence assay
[11] = Selectivity ratio of IC50 for human BACE1 to IC50 for Plasmodium falciparum plasmepsin-2
[12] = target: Plasmepsin V (Plasmodium falciparum (isolate 3D7)) (UniProt Q8I6Z5); assay: as §3
[13] = Selectivity ratio of IC50 for human cathepsin D to IC50 for Plasmodium falciparum plasmepsin-2
[14] = Selectivity ratio of IC50 for human cathepsin E to IC50 for Plasmodium falciparum plasmepsin-2
[15] = target: Plasmepsin II (Plasmodium falciparum) (UniProt P46925); assay: Inhibition of Plasmodium falciparum plasmepsin-2 after 60 mins by fluorescence assay
[16] = test system: Plasmepsin IV (Plasmodium falciparum); assay: Inhibition of Plasmodium falciparum plasmepsin-4 after 60 mins by fluorescence assay

Sequence of Cytochrome P450 2C19 (P33261 whole entry): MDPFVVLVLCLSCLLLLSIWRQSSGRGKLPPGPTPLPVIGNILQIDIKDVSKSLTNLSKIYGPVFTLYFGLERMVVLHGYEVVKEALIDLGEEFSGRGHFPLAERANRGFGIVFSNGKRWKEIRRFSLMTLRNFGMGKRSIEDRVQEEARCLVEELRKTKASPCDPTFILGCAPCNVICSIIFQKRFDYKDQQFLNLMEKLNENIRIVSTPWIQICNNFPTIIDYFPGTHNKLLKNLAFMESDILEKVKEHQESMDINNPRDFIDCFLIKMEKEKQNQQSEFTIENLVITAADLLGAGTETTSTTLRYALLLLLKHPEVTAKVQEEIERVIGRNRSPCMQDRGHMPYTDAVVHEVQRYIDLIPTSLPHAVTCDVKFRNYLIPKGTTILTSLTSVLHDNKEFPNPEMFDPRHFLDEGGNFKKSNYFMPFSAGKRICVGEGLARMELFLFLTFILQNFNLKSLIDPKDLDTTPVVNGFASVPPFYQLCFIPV
Sequence of Cytochrome P450 2C9 (P11712 whole entry): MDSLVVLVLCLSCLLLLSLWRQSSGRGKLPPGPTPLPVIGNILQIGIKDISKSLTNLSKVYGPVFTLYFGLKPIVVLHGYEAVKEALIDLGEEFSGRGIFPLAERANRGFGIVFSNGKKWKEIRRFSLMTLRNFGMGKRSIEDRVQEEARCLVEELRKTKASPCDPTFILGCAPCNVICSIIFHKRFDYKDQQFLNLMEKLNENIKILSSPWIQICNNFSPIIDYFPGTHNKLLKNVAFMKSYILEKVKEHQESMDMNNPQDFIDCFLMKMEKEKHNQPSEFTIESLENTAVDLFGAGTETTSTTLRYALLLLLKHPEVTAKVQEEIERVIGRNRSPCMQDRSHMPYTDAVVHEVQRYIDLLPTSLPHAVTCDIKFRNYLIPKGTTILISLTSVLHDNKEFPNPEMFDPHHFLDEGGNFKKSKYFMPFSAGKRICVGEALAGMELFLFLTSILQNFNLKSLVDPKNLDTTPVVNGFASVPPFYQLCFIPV
Sequence of Cytochrome P450 3A4 (P08684 whole entry): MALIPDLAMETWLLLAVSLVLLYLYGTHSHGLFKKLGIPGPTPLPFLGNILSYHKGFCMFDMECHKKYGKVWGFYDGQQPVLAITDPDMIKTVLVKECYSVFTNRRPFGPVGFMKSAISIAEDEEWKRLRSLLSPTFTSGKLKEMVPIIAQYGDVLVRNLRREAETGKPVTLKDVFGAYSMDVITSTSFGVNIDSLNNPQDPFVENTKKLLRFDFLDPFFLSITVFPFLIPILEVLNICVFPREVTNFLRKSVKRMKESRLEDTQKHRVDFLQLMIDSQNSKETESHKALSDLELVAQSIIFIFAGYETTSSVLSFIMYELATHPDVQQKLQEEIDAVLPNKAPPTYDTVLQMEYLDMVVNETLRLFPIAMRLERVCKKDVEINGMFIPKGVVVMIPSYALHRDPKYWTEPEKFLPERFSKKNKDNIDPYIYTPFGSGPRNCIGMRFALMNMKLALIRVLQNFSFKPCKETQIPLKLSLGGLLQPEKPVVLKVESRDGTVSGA
Sequence of Cytochrome P450 2D6 (P10635 whole entry): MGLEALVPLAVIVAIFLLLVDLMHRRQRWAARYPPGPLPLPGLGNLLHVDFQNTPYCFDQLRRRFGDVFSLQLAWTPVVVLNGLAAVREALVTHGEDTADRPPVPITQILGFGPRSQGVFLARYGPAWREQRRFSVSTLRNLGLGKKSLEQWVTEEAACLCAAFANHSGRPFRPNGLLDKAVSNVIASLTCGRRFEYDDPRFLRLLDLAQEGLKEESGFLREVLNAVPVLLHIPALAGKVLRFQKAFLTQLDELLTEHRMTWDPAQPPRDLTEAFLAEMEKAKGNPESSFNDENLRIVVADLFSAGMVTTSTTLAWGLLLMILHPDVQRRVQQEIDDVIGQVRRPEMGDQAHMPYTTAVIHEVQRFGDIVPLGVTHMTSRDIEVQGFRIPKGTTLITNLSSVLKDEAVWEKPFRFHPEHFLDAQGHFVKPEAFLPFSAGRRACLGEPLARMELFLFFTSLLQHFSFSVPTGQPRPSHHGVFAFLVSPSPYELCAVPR
Sequence of Plasmepsin V (Plasmodium falciparum (isolate 3D7)) (Q8I6Z5 whole entry, looked up): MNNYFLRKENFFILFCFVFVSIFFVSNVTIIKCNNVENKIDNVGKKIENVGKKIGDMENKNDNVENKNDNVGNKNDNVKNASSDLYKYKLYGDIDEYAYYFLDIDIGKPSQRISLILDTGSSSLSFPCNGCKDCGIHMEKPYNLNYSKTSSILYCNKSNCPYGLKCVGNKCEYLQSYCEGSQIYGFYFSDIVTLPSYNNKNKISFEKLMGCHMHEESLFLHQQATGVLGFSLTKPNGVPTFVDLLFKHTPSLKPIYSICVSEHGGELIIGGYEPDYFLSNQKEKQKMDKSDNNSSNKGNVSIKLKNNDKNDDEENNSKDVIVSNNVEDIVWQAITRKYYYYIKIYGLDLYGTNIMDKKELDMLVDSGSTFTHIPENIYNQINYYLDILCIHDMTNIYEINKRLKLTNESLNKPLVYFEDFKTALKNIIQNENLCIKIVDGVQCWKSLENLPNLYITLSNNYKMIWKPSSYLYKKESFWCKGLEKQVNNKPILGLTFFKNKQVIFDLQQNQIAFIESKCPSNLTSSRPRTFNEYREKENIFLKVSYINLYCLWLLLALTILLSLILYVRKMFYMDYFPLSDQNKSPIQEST
Sequence of Plasmepsin II (Plasmodium falciparum) (P46925 125-453 limits assumed): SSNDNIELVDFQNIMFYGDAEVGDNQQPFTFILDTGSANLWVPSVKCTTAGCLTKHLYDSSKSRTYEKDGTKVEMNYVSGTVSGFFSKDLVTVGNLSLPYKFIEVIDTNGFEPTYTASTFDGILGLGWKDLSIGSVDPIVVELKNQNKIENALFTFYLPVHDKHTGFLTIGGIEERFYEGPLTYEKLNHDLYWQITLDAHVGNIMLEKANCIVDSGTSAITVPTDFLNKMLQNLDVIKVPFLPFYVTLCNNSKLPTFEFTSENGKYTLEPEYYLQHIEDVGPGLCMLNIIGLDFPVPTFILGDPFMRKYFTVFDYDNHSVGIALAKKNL
Sequence of Plasmepsin V (Q8I6Z5 whole entry): as the sequence (Q8I6Z5 whole entry, looked up) above

COc1ccc(C2(c3ccc(OC)cc3)NC(=N)N(C3CCOCC3)C2=O)cc1
IC50 (Plasmodium falciparum [1]): 0.459 µM | inhibition in vivo at 110 mg/kg (Plasmodium chabaudi [2]): 63% | inhibition (Plasmodium falciparum [3]): Active | concentration at 0.5 h [4]: 4.14 µg/mL | Activity (HepG2): Toxic | inhibition (INH) (Cytochrome P450 2D6): Not Active | inhibition (INH) (Cytochrome P450 2C19): Not Active | inhibition (INH) (Cytochrome P450 1A2): Not Active | concentration at 24 h [5]: 0.029 µg/mL | inhibition (Plasmodium falciparum [6]): Active | inhibition (INH) (Cytochrome P450 3A4): Active | inhibition (INH) (Cytochrome P450 2C9): Not Active

COc1ccc(C2(c3ccc(OC)cc3)NC(=N)N(C3CCN(C(=O)OC(C)(C)C)CC3)C2=O)cc1
IC50 (Plasmodium falciparum [1]): 0.436 µM

COc1ccc(C2(c3ccc(OC)cc3)NC(=N)N(C3CCC(O)CC3)C2=O)cc1 (configuration not stated)
IC50 (Plasmodium falciparum [1]): 14.8 µM

COc1ccc(C2(c3ccc(OC)cc3)NC(=N)N(C3CCCC3)C2=O)cc1
IC50 (Plasmodium falciparum [1]): 0.611 µM

Cc1cccc(C2(c3cccc(C)c3)NC(=N)N(C3CCCCC3)C2=O)c1
IC50 (Plasmodium falciparum [1]): 0.533 µM

COc1ccc(C2(c3cccc(-c4ccccn4)c3)NC(=N)N(C3CCCCC3)C2=O)cc1 (racemic)
IC50 (Plasmodium falciparum [1]): 1.81 µM

N=C1NC(c2ccc(Cl)cc2)(c2ccc(Cl)cc2)C(=O)N1C1CCCCC1
IC50 (Plasmodium falciparum [1]): 1.07 µM

COc1ccc(C2(c3ccc(OC)cc3)NC(=N)N(C3CC3)C2=O)cc1
IC50 (Plasmodium falciparum [1]): 4.11 µM

COc1ccc(C2(c3ccc(OC)cc3)NC(=N)N(CC3CCCCC3)C2=O)cc1
IC50 (Plasmodium falciparum [1]): 0.383 µM | inhibition (Plasmodium falciparum [3]): Active | concentration at 1 h [7]: 2.52 µg/mL | inhibition in vivo at 100 mg/kg (Plasmodium chabaudi [8]): 73% | concentration at 6 h [9]: 2.19 µg/mL | Activity (HepG2): Toxic | inhibition (INH) (Cytochrome P450 2D6): Not Active | inhibition (INH) (Cytochrome P450 2C19): Not Active | inhibition (INH) (Cytochrome P450 1A2): Not Active | concentration at 24 h [10]: 0.007 µg/mL | inhibition (Plasmodium falciparum [6]): Active | inhibition (INH) (Cytochrome P450 3A4): Active | inhibition (INH) (Cytochrome P450 2C9): Not Active

COc1ccc(C2(c3ccc(OC)cc3)NC(=N)N(C3CCN(C)CC3)C2=O)cc1
IC50 (Plasmodium falciparum [1]): 0.697 µM

COc1ccc(C2(c3ccc(OC)cc3)NC(=N)N(c3ccccc3)C2=O)cc1
IC50 (Plasmodium falciparum [1]): 100 µM

Cc1cccc(C)c1OCC(=O)N[C@@H](Cc1ccccc1)[C@@H](O)C[C@H](Cc1ccccc1)NC(=O)[C@H](C(C)C)N1CCCNC1=O [LOPINAVIR]
IC50 (Plasmepsin V): > 20 µM

N=C1NC(c2ccccc2)(c2cccc(-c3cccnc3)c2)C(=O)N1C1CCCCC1 (racemic)
IC50 (Plasmodium falciparum [1]): 0.75 µM | Ratio IC50 [11]: > 1000 | inhibition [12]: inactive | Ratio IC50 [13]: > 1000 | Ratio IC50 [14]: 200

CCCN1C(=N)NC(c2ccc(OC)cc2)(c2ccc(OC)cc2)C1=O
IC50 (Plasmodium falciparum [1]): 1.14 µM

N=C1NC(c2ccccc2)(c2ccccc2)C(=O)N1C1CCCCC1
IC50 (Plasmodium falciparum [1]): 3.85 µM

CCN1C(=N)NC(c2ccc(OC)cc2)(c2ccc(OC)cc2)C1=O
IC50 (Plasmodium falciparum [1]): 3.95 µM

CCC(CN1C(=N)NC(c2ccc(OC)cc2)(c2ccc(OC)cc2)C1=O)c1ccccc1 (configuration not stated)
IC50 (Plasmodium falciparum [1]): 0.244 µM

COc1ccc(C2(c3ccccc3)NC(=N)N(C3CCCCC3)C2=O)cc1 (racemic)
IC50 (Plasmodium falciparum [1]): 0.533 µM

COc1ccc(C2(c3ccc(OC)cc3)NC(=S)N(C3CCCCC3)C2=O)cc1
inhibition (Plasmodium falciparum [1]): inactive | inhibition [15]: inactive

COc1cccc(C2(c3cccc(-c4ccncc4)c3)NC(=N)N(C3CCCCC3)C2=O)c1 (racemic)
IC50 (Plasmodium falciparum [1]): 0.318 µM

N=C1NC(c2ccccc2)(c2cccc(OCc3ccccc3)c2)C(=O)N1C1CCCCC1 (racemic)
IC50 (Plasmodium falciparum [1]): 0.641 µM

N=C1NC(c2cccc(Cl)c2)(c2cccc(Cl)c2)C(=O)N1C1CCCCC1
IC50 (Plasmodium falciparum [1]): 1.06 µM

COc1ccc(C2(c3ccc(OC)cc3)NC(=N)N(C(C)C)C2=O)cc1
IC50 (Plasmodium falciparum [1]): 1.66 µM

COc1ccc(C2(c3cccc(-c4ccccc4)c3)NC(=N)N(C3CCCCC3)C2=O)cc1 (racemic)
IC50 (Plasmodium falciparum [1]): 1.49 µM

CC(C)(C)N1C(=N)NC(c2ccccc2)(c2ccccc2)C1=O
IC50 (Plasmodium falciparum [1]): > 100 µM

COc1ccc(C2(c3ccc(OC)cc3)NC(=N)N(C)C2=O)cc1
IC50 (Plasmodium falciparum [1]): 7.92 µM

COc1ccc(C2(c3ccc(OC)cc3)NC(=N)N(C3CCC3)C2=O)cc1
IC50 (Plasmodium falciparum [1]): 0.722 µM

COc1ccc(C2(c3cccc(-c4cccnc4)c3)NC(=N)N(C3CCCCC3)C2=O)cc1 (racemic)
IC50 (Plasmodium falciparum [1]): 0.595 µM

COc1cccc(C2(c3cccc(OC)c3)NC(=N)N(C3CCCCC3)C2=O)c1
IC50 (Plasmodium falciparum [1]): 0.768 µM | inhibition [12]: inactive

COc1ccc(C2(c3ccc(OC)cc3)NC(=N)N(CCc3ccccc3)C2=O)cc1
IC50 (Plasmodium falciparum [1]): 2.38 µM

COc1ccc(C2(c3ccc(OC)cc3)NC(=N)N(Cc3ccccc3)C2=O)cc1
IC50 (Plasmodium falciparum [1]): 0.855 µM

COc1cccc(C2(c3cccc(-c4cccnc4)c3)NC(=N)N(C3CCCCC3)C2=O)c1 (racemic)
IC50 (Plasmodium falciparum [1]): 0.787 µM

COc1ccc(C2(c3ccc(OC)cc3)NC(=O)N(C3CCCCC3)C2=O)cc1
inhibition (Plasmodium falciparum [1]): inactive | inhibition [15]: inactive | inhibition [16]: inactive

Cc1ccc(C2(c3ccc(C)cc3)NC(=N)N(C3CCCCC3)C2=O)cc1
IC50 (Plasmodium falciparum [1]): 1.26 µM

CCOc1ccc(C2(c3ccc(OCC)cc3)NC(=N)N(C3CCCCC3)C2=O)cc1
IC50 (Plasmodium falciparum [1]): 0.466 µM

N=C1NC(c2ccccc2)(c2ccccc2)C(=O)N1Cc1ccccc1
IC50 (Plasmodium falciparum [1]): 8.29 µM

COc1ccc(C2(c3ccc(OC)cc3)NC(=N)N(C3CCNCC3)C2=O)cc1
IC50 (Plasmodium falciparum [1]): > 5 µM

N=C1NC(c2cccc(-c3cccnc3)c2)(c2cccc(-c3cccnc3)c2)C(=O)N1C1CCCCC1
IC50 (Plasmodium falciparum [1]): 0.725 µM

COc1ccc(C2(c3ccc(OC)cc3)NC(=N)N(CC3CCOCC3)C2=O)cc1
IC50 (Plasmodium falciparum [1]): 0.463 µM | inhibition (Plasmodium falciparum [3]): Active | concentration at 1 h [7]: 10.4 µg/mL | inhibition in vivo at 100 mg/kg (Plasmodium chabaudi [8]): 41% | concentration at 6 h [9]: 3.03 µg/mL | Activity (HepG2): Toxic | inhibition (INH) (Cytochrome P450 2D6): Not Active | inhibition (INH) (Cytochrome P450 2C19): Not Active | inhibition (INH) (Cytochrome P450 1A2): Not Active | concentration at 24 h [10]: 0.123 µg/mL | inhibition (Plasmodium falciparum [6]): Active | inhibition (INH) (Cytochrome P450 3A4): Active | inhibition (INH) (Cytochrome P450 2C9): Not Active

COc1ccc(C2(c3ccc(OC)cc3)NC(=N)N(C3CCCCCC3)C2=O)cc1
IC50 (Plasmodium falciparum [1]): 0.427 µM

N=C1NC(c2ccccc2)(c2cccc(Oc3ccccc3)c2)C(=O)N1C1CCCCC1 (racemic)
IC50 (Plasmodium falciparum [1]): 0.424 µM

N=C1NC(c2ccc(OC(F)(F)F)cc2)(c2ccc(OC(F)(F)F)cc2)C(=O)N1C1CCCCC1
IC50 (Plasmodium falciparum [1]): 2.2 µM

COc1cccc(C2(c3ccccc3)NC(=N)N(C3CCCCC3)C2=O)c1 (racemic)
IC50 (Plasmodium falciparum [1]): 0.917 µM

COc1ccc(C2(c3ccc(OC)cc3)NC(=N)N(CCCc3ccccc3)C2=O)cc1
IC50 (Plasmodium falciparum [1]): 0.512 µM

Source: ChEMBL document CHEMBL3108756, “Evaluation of aminohydantoins as a novel class of antimalarial agents” (ACS Med Chem Lett, 2014)
